Data from ChEMBL document CHEMBL3286259, “Synthesis and anticancer activity of some novel 5,6-fused hybrids of juglone based 1,4-naphthoquinones” (Eur J Med Chem, 2014).
Active and inactive are the calls of the source. The calls are words filed in the database; no cut-off is given here.

Experiments:
[1] = Cytotoxicity against human ME180 cells assessed as inhibition of cell viability after 48 hrs by MTT assay; format: functional, cell-based; details: ME-180, 48 h
Procedure, shortened: (§1)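 Cells were counted by trypan blue exclusion, seeded at 1x10^4 cells per well, and exposed to a series of compound concentrations for 48 h at 37 °C in DMEM with 10% FBS. The medium was replaced with serum-free medium plus MTT (5 mg/ml reagent) for 4 h at 37 °C. Formazan was dissolved in DMSO for 10 min and A570 was read. IC50 came from a plot of % viability versus control against concentration.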

MCF7 [2] = assay: Cytotoxicity against human MCF7 cells assessed as inhibition of cell viability after 48 hrs by MTT assay; format: functional, cell-based; details: MCF7, 48 h; procedure, shortened: as §1
HeLa = assay: Cytotoxicity against human HeLa cells assessed as inhibition of cell viability after 48 hrs by MTT assay; format: functional, cell-based; procedure, shortened: as §1
MDA-MB-453 [3] = assay: Cytotoxicity against human MDA-MB-453 cells assessed as inhibition of cell viability after 48 hrs by MTT assay; format: functional, cell-based; details: MDA-MB-453, 48 h; procedure, shortened: as §1
MDA-MB-231 [4] = assay: Cytotoxicity against human MDA-MB-231 cells assessed as inhibition of cell viability after 48 hrs by MTT assay; format: functional, cell-based; details: MDA-MB-231, 48 h; procedure, shortened: as §1
PC-3 [5] = assay: Cytotoxicity against human PC3 cells assessed as inhibition of cell viability after 48 hrs by MTT assay; format: functional, cell-based; details: PC-3, 48 h; procedure, shortened: as §1
HT-29 = assay: Cytotoxicity against human HT-29 cells assessed as inhibition of cell viability after 48 hrs by MTT assay; format: functional, cell-based; details: HT-29, 48 h; procedure, shortened: as §1
[6] = Retardation factor of the compound using hexane/ethyl acetate at ratio of 3:1 as solvent system; format: physicochemical
[7] = Retardation factor of the compound using hexane/ethyl acetate at ratio of 1.8:1 as solvent system; format: physicochemical
PC-3 [8] = assay: Cell cycle arrest in human PC3 cells assessed as increase in accumulation at G2/M phase at 3 to 6 uM after 48 hrs by flow cytometry relative to control; format: functional
Procedure, shortened: (§2)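 Cells were plated at […] per well in six-well plates and treated for 48 h. They were harvested by trypsinization, washed twice in PBS, and fixed in 70% ice-cold ethanol at −20 °C for 3 h. Cells were then incubated with propidium iodide cell-cycle reagent at 37 °C for 30 min, and DNA content was measured by flow cytometry. PC-3 assays were run in duplicate.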

PC-3 [9] = assay: Induction of morphological changes in human PC3 cells assessed as early apoptosis by measuring condensed chromatin, cell membrane blebbing, destructive fragmentation of nuclei at 3 uM after 48 hrs by acridine orange/ethidium bromide staining based fluorescence microscopy; format: functional
Procedure, shortened: (§3)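 Cells were seeded at 1×10^6 per well in 6-well plates and treated for 48 h. After a PBS wash they were stained with a 1:1 acridine orange/ethidium bromide mix for 5 min in the dark, washed again, and imaged by inverted fluorescence microscopy at 200X. Two thousand cells were counted and scored as viable, early apoptotic, late apoptotic or necrotic, expressed as %.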

PC-3 [10] = assay: Induction of morphological changes in human PC3 cells assessed as late apoptosis/necrosis at 6 uM after 48 hrs by acridine orange/ethidium bromide staining based fluorescence microscopy; format: functional, cell-based; procedure, shortened: as §3
PC-3 [11] = assay: Cell cycle arrest in human PC3 cells assessed as accumulation at G0/G1 phase at 3 uM after 48 hrs by flow cytometry (reference value: 55%); format: functional; procedure, shortened: as §2
PC-3 [12] = assay: Cell cycle arrest in human PC3 cells assessed as accumulation at S phase at 3 uM after 48 hrs by flow cytometry (reference value: 15.8%); format: functional; procedure, shortened: as §2
PC-3 [13] = assay: Cell cycle arrest in human PC3 cells assessed as accumulation at G2/M phase at 3 uM after 48 hrs by flow cytometry (reference value: 20.9%); format: functional; procedure, shortened: as §2
PC-3 [14] = assay: Cell cycle arrest in human PC3 cells assessed as accumulation at G0/G1 phase at 6 uM after 48 hrs by flow cytometry (reference value: 55%); format: functional; procedure, shortened: as §2
PC-3 [15] = assay: Cell cycle arrest in human PC3 cells assessed as accumulation at S phase at 6 uM after 48 hrs by flow cytometry (reference value: 15.8%); format: functional; procedure, shortened: as §2
PC-3 [16] = assay: Cell cycle arrest in human PC3 cells assessed as accumulation at G2/M phase at 6 uM after 48 hrs by flow cytometry (reference value: 20.9%); format: functional; procedure, shortened: as §2
PC-3 [17] = assay: Ratio of etoposide IC50 to compound IC50 for human PC3 cells; format: functional
[18] = Retardation factor of the compound using hexane/ethyl acetate at ratio of 19:1 as solvent system; format: physicochemical
MCF7 [19] = assay: Ratio of etoposide IC50 to compound IC50 for human MCF7 cells; format: functional
MDA-MB-453 [20] = assay: Induction of morphological changes in human MDA-MB-453 cells assessed as early apoptosis by measuring condensed chromatin, cell membrane blebbing, destructive fragmentation of nuclei at 5 uM after 48 hrs by acridine orange/ethidium bromide staining based fluorescence microscopy; format: functional; procedure, shortened: as §3
MDA-MB-453 [21] = assay: Induction of morphological changes in human MDA-MB-453 cells assessed as late apoptosis/necrosis at 10 uM after 48 hrs by acridine orange/ethidium bromide staining based fluorescence microscopy; format: functional, cell-based; procedure, shortened: as §3
MDA-MB-453 [22] = assay: Cell cycle arrest in human MDA-MB-453 cells assessed as accumulation at G0/G1 phase at 5 uM after 48 hrs by flow cytometry (reference value: 62.6%); format: functional; procedure, shortened: as §2
MDA-MB-453 [23] = assay: Cell cycle arrest in human MDA-MB-453 cells assessed as accumulation at S phase at 5 uM after 48 hrs by flow cytometry (reference value: 5.9%); format: functional; procedure, shortened: as §2
MDA-MB-453 [24] = assay: Cell cycle arrest in human MDA-MB-453 cells assessed as accumulation at G2/M phase at 5 uM after 48 hrs by flow cytometry (reference value: 23.5%); format: functional; procedure, shortened: as §2
MDA-MB-453 [25] = assay: Cell cycle arrest in human MDA-MB-453 cells assessed as accumulation at G0/G1 phase at 10 uM after 48 hrs by flow cytometry (reference value: 62.6%); format: functional; procedure, shortened: as §2
MDA-MB-453 [26] = assay: Cell cycle arrest in human MDA-MB-453 cells assessed as accumulation at S phase at 10 uM after 48 hrs by flow cytometry (reference value: 5.9%); format: functional; procedure, shortened: as §2
MDA-MB-453 [27] = assay: Cell cycle arrest in human MDA-MB-453 cells assessed as accumulation at G2/M phase at 10 uM after 48 hrs by flow cytometry (reference value: 23.5%); format: functional; procedure, shortened: as §2
MDA-MB-453 [28] = assay: Cell cycle arrest in human MDA-MB-453 cells assessed as increase in accumulation at S phase after 48 hrs by flow cytometry; format: functional, cell-based; procedure, shortened: as §2
MDA-MB-453 [29] = assay: Cell cycle arrest in human MDA-MB-453 cells assessed as increase in accumulation at G2/M phase after 48 hrs by flow cytometry; format: functional, cell-based; procedure, shortened: as §2
MDA-MB-453 [30] = assay: Ratio of etoposide IC50 to compound IC50 for human MDA-MB-453 cells; format: functional
MDA-MB-231 [31] = assay: Ratio of etoposide IC50 to compound IC50 for human MDA-MB-231 cells; format: functional

SMILES | IC50 [1] [µM] | IC50 (MCF7 [2]) [µM] | IC50 (HeLa) [µM] | IC50 (MDA-MB-453 [3]) [µM] | IC50 (MDA-MB-231 [4]) [µM] | IC50 (PC-3 [5]) [µM] | IC50 (HT-29) [µM] | also measured
Cc1cc2ccc3c(c2o1)C(=O)C=CC3=O | 15 | 24.3 | 51.2 | 25.2 | 38.9 | 18.2 | 57.9 | Rf [6]: 0.42
O=C1C=CC(=O)c2c1ccc1c2OC(CI)C1 (stereo unspecified) | 9.4 | 13.4 | 27.4 | 20.8 | 29.2 | 12.7 | 31.3 | Rf [7]: 0.48
C=CCOc1cccc2c1C(=O)C=C(C)C2=O | 46.7 | 14.7 | 78 | 29.3 | 36.1 | 34.2 | 33.7 | Rf [6]: 0.45
COc1cccc2c1C(=O)c1c(O)c3c(c(O)c1C2=O)C[C@@](O)(C(=O)CO)C[C@@H]3O[C@H]1C[C@H](N)[C@H](O)[C@H](C)O1 [DOXORUBICIN] | 0.39 |  |  |  |  |  |  | 
CC1=CC(=O)c2c(ccc3cc(C)oc23)C1=O | 44.1 | 28.8 | 55.2 | 32.6 | 44 | 31.1 | 60.1 | Rf [6]: 0.43
C=CCOc1cccc2c1C(=O)C=CC2=O | > 100 | 24 | > 100 | 37.8 | > 100 | 22.3 | 32.3 | 
O=C1C=CC(=O)c2c(O)cccc21 [JUGLONE] | 65.4 | 16.5 | 93.7 | 27.5 | 75.8 | 88.7 | > 100 | 
CC1=CC(=O)c2c(ccc3c2OC(CI)C3)C1=O (stereo unspecified) | 31.2 | 33.8 | 16.2 | 21.6 | 33.2 | 26.8 | 48.4 | Rf [7]: 0.38
COc1cc([C@@H]2c3cc4c(cc3[C@@H](O[C@@H]3O[C@@H]5CO[C@@H](C)O[C@H]5[C@H](O)[C@H]3O)[C@H]3COC(=O)[C@H]23)OCO4)cc(OC)c1O [ETOPOSIDE] | 8.9 |  | 4.71 | 12.5 |  |  |  | 
CC1=CC(=O)c2c(O)cccc2C1=O [PLUMBAGIN] | 43.4 | 12.2 | 59 | 34.6 | 51.1 | 17.2 | 26.2 | 
O=C1C=CC(=O)c2c1ccc1c2OCC=C1 | 45.5 | 23.2 | 59.6 | 37.2 | 45.6 | 5.7 | 27.8 | fold change (FC) (PC-3 [8]): 1.6; Activity (PC-3 [9]): Active; Activity (PC-3 [10]): Active; Activity (PC-3 [11]): 45.3%; Activity (PC-3 [12]): 15.4%; Activity (PC-3 [13]): 30.8%; Activity (PC-3 [14]): 46.7%; Activity (PC-3 [15]): 12.3%; Activity (PC-3 [16]): 32%; Rf [7]: 0.38; Ratio IC50 (PC-3 [17]): 2.5
C=CCc1ccc2c(c1O)C(=O)C=CC2=O | 82.9 | 58.2 | > 100 | 53.7 | > 100 | 92.9 | > 100 | Rf [18]: 0.39
C=CCc1ccc2c(c1O)C(=O)C=C(C)C2=O | 60.8 | 11.6 | 60.8 | 39 | 62.9 | 16.8 | 63 | Rf [18]: 0.35; Ratio (MCF7 [19]): 2
CC1=CC(=O)c2c(ccc3c2OCC=C3)C1=O | 25.9 | 11.7 | > 100 | 10.9 | 18.3 | 24.5 | 34.6 | Activity (MDA-MB-453 [20]): Active; Activity (MDA-MB-453 [21]): Active; Activity (MDA-MB-453 [22]): 45%; Activity (MDA-MB-453 [23]): 12.6%; Activity (MDA-MB-453 [24]): 31.3%; Activity (MDA-MB-453 [25]): 10.5%; Activity (MDA-MB-453 [26]): 21.5%; Activity (MDA-MB-453 [27]): 55.9%; Activity (MDA-MB-453 [28]): Dose-dependent effect; Activity (MDA-MB-453 [29]): Dose-dependent effect; Rf [7]: 0.39; Ratio IC50 (MCF7 [19]): 2; Ratio IC50 (MDA-MB-453 [30]): 1.1; Ratio IC50 (MDA-MB-231 [31]): 1.3
